Measurements from PubChem BioAssay AID2311 (NMMLSC, 2010).

Target: Regulator of G-protein signaling 19 (Homo sapiens) (UniProt P49795)
Test: RGS19-Galphao binding modulators, analog potency, SAR follow-up, biochemical, SAR compounds, multiplexed bead flow cytometry (AID 2311)
Details: Bead-bound RGS19 and AF488-Galphao binding
Outline: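 System: biotinylated RGS19 on streptavidin beads, multiplexed with other RGS bead sets. Evaluation: EC50 by logistic fit, converted to Ki. Schedule: 30–90 min compound exposure at room temperature. Benchmarks: DMSO wells and RGS-free bead controls. Measured by: high-throughput flow cytometry, median green fluorescence of RGS19-coated beads.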

Regulator of G-protein signaling 19 (Homo sapiens), sequence (P49795 whole entry, looked up): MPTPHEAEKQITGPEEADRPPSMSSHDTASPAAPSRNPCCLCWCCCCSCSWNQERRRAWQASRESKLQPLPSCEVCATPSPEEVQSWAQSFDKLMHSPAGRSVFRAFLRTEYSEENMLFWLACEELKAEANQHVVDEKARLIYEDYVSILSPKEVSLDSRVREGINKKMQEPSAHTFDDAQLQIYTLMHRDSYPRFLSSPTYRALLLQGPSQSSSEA

**Q.** With `NS(=O)(=O)c1ccc(N/N=C/c2ccc(O)c(O)c2O)c([N+](=O)[O-])c1` as the compound, how does the EC50 read?
**A.** 109 nM

Same assay, conditions: Bead-bound RGS19 and AF488-Galphao binding, measured here: Ki calculated from EC50

**Q.** How did the Ki turn out when `Cc1cc(Cl)ccc1N=c1ssnc1Cl` was run?
**A.** 110 nM

**Q.** `CCN=c1scc(C)n1/N=C/c1ccc(O)c(O)c1O` was tested. Which Ki did it give?
**A.** 350 nM

**Q.** `CCOC(=O)c1sc(NC(=O)CSc2nnc(Cc3ccccc3)o2)c(C#N)c1C` was tested. Which Ki did it give?
**A.** 140 nM

**Q.** Which Ki does the source give for `CN=c1scc(C)n1/N=C/c1ccc(O)c(O)c1O` here?
**A.** 200 nM

**Q.** How did the Ki turn out when `Cc1cccc(N2CCN(C(=O)COc3nsc4nc(C)cc(C)c34)CC2C)c1` (configuration not stated) was run?
**A.** 550 nM

**Q.** Which Ki does the source give for `NS(=O)(=O)c1ccc(N/N=C/c2ccc(O)c(O)c2O)c([N+](=O)[O-])c1` here?
**A.** 100 nM

**Q.** How did the Ki turn out when `CN1CCN(C2=C(Cl)C(=O)C(c3cnc(N4CCCCC4)s3)=C(Cl)C2=O)CC1` was run?
**A.** 30 nM

**Q.** With `Cc1cccc(N2CCN(C(=O)Cn3sc4nc(C)cc(C)c4c3=O)CC2C)c1` (configuration not stated) as the compound, how does the Ki read?
**A.** 90 nM

**Q.** With `CC1(C)OC(=O)C(=Cc2ccc(-c3ccc(S(N)(=O)=O)cc3)o2)C(=O)O1` as the compound, how does the Ki read?
**A.** 230 nM

**Q.** For `O=C(NCCCN1CCOCC1)c1sc2cc([N+](=O)[O-])ccc2c1Cl`, which Ki is on record?
**A.** 460 nM

**Q.** Which Ki does the source give for `Cc1[nH]n(-c2ccccc2)c(=S)c1C=NCCCN=Cc1c(C)[nH]n(-c2ccccc2)c1=S` here?
**A.** 50 nM

**Q.** With `O=C(Cc1csc(N2CCOCC2)n1)N/N=C/c1ccc(O)c(O)c1O` as the compound, how does the Ki read?
**A.** 750 nM

**Q.** Which Ki does the source give for `COc1ccc(C2=CC(=O)C=CC2=O)cc1` here?
**A.** 160 nM

**Q.** Which Ki does the source give for `CCC(=O)NC(c1ccc(C)cc1)c1cc([N+](=O)[O-])c2cccnc2c1O` (configuration not stated) here?
**A.** 1160 nM

**Q.** `CC(=O)OCCCNc1cc(Sc2nc3ccccc3s2)c2nonc2c1[N+](=O)[O-]` was tested. Which Ki did it give?
**A.** 10 nM

**Q.** Which Ki does the source give for `O=C1C(Cl)=C(N2CCCCC2)C(=O)C(Cl)=C1c1cnc(N2CCCCC2)s1` here?
**A.** 80 nM
